proKLK7 act = activates the human kallikrein-7 zymogen. activation, % at 7 µM. AID 652039. purified proKLK7, EDANS-DABCYL substrate fluorescence; 100% is mature enzyme control, 0% vehicle. 0.9% of 370,000 active. P49862;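 active = activation above the mean of all tested compounds plus 3 SD, computed per campaign excluding outliers beyond control limits, cut at about 13% in these data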
Target sequence (P49862 whole entry, looked up): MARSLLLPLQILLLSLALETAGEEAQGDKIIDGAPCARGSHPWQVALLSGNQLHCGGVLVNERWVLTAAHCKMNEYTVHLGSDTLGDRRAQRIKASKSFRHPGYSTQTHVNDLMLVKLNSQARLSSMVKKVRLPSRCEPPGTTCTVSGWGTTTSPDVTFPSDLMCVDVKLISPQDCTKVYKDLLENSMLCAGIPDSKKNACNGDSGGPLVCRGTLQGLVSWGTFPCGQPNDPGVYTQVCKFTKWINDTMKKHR
ADAM17 inh = inhibitors of human ADAM17. P78536. recombinant ADAM17, EDANS/DABCYL FRET peptide cleavage. AID 720648. inhibition, % at 6.95 µM. 0.83% of 370,000 active;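 active = inhibition above the mean of compounds lying between control limits plus 3 SD, set per campaign, cut at about 8.5% in these data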;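 note: 0% = DMSO-only wells as the low control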
NR2E3 ag-1 = activates human photoreceptor nuclear receptor NR2E3; GST-NR2E3/biotin-RetCOR TR-FRET, 1536-well; 0.12% of 320,000 active; inhibition of corepressor binding, % at 4.78 µM;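 active = percent inhibition above the cutoff of mean plus 3 SD of all tested compounds, set per screening campaign, cut at about 20% in these data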;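 note: 0% = DMSO wells and 100% = biotin wells as full block of FRET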
Target sequence (Q9Y5X4 whole entry, looked up): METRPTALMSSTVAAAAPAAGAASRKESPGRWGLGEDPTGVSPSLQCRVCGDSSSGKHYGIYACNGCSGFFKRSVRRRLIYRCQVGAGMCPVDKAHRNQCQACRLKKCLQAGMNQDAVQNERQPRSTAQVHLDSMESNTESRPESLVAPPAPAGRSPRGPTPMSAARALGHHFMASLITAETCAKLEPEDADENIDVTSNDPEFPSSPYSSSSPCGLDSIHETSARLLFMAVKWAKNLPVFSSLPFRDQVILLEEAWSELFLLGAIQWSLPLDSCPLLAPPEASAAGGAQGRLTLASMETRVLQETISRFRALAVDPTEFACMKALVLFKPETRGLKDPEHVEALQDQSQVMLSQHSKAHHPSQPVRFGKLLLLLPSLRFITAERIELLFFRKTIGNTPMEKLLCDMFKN
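System: GST-tagged NR2E3 plus biotinylated RetCOR corepressor; Amount: 1.35 nM GST-tagged NR2E3 final; Dosing: single nominal compound dose of 4.8 µM; Schedule: 5 h incubation at 4 °C; Technique: TR-FRET with europium anti-GST and streptavidin-D2, 340 nm excitation; Controls: biotin wells as high control, 0.6% DMSO wells as low control.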
JMJD2C inh = inhibitors of human GASC-1 (JMJD2C) demethylase. GST-JMJD2C(1-420) H3K9me3 demethylation, DELFIA europium. Q9H3R0. 0.069% of 330,000 active. inhibition, % at 2.35 µM;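 active = more than half of a compound's replicate wells show inhibition beyond 50%, single wells judged on their own value; inconclusive = some, but no more than half, of replicates pass 50% inhibition; inactive = no replicate passes 50% inhibition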;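 note: signal counts dimethyl H3K9 product captured on neutravidin plate; 0% = median of DMSO wells and 100% = 0.3 times that DMSO median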
ADAM10 inh = inhibits human ADAM10; recombinant ADAM10, EDANS/DABCYL FRET peptide cleavage, 3 h; 0.62% of 370,000 active; inhibition, % at 7 µM;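 active = inhibition above a per-campaign cutoff equal to the mean of compounds falling between control-based bounds plus 3 SD, cut at about 20% in these data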;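 note: 0% = DMSO wells while the 100% control is not disclosed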
NR2E3 ag-2 = activates human NR2E3 receptor; CHO-S Gal4-NCOR/VP16-NR2E3 two-hybrid, luciferase; inhibition of corepressor binding, % at 3.98 µM; 0.35% of 360,000 active; AID 602229;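 active = inhibition above the mean of all tested compounds plus 3 SD, cut at about 70% in these data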;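 note: 0% = DMSO with NR2E3 transfected cells and 100% = cells lacking NR2E3 construct; higher means lower luciferase signal from less NR2E3 corepressor binding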
KLK7 act conf = proKLK7 activation, confirmation; purified proKLK7, EDANS-DABCYL substrate fluorescence; scaled: vehicle 0, mature enzyme 100; shares compounds with proKLK7 act; 68% of 3,200 active; activation, % at 7 µM;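 active = activation, as change over the incubation, above the mean of all tested compounds plus 3 SD, cut at about 13% in these data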
EDANS interfere = fluorescence interference counter-screen for KLK7 activators | shares compounds with proKLK7 act | EDANS-DABCYL substrate fluorescence interference, no enzyme, 4 h; solvent 0%, active enzyme control 100% | activation, % at 7 µM | 80% of 3,200 active | AID 686952;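 active = activation above the all-compound mean plus 3 SD, ignoring values outside control-based bounds, cut at about 4.8% in these data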;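 note: value is the 4 h activation minus the activation read at time zero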
EDANS interf = optically interferes with EDANS-DABCYL fluorescence, kallikrein-7 activator counter-screen. shares compounds with proKLK7 act. EDANS-DABCYL peptide fluorescence interference, no enzyme. EC50, µM. 20% of 250 active. AID 720493;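 active = compounds that raise the fluorescence signal in this interference counterscreen, with EC50 at or below 10 µM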;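 note: intact quenched peptide substrate alone read at 355 nm excitation and 520 nm emission; signal is fluorescence gain from T0 to T4 after four hours at room temperature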
Starred values were filed as active, the others as inactive; i = inactive; ? = inconclusive; nt = no result shown. Most compounds without a hit are left out; they make up all but 2.5% or so of the library.

SMILES	proKLK7 act	ADAM17 inh	NR2E3 ag-1	JMJD2C inh	ADAM10 inh	NR2E3 ag-2	KLK7 act conf	EDANS interfere	others
COCCCNC(=O)C[C@H]1C[C@@]2(C(=O)OC)C(=C[C@H](C(C)C)O[C@@H]2C2CC2)N(Cc2ccccc2)C1=O	0.2	-3.1	nt	nt	-6.1	nt	nt	nt
Nc1nc2ncccn2c1-c1ccc(F)c(F)c1	21.9*	-71.5	nt	nt	-253.5	nt	23.9*	18.7*	EDANS interf=>69.5
Nc1[nH]c(C(=O)c2ccccc2)c(-c2ccc(Cl)c(F)c2)c1C(=O)c1c[nH]c2ccccc12	0.8	-3.5	nt	nt	-12.1	nt	nt	nt
Clc1ccc(Cn2ncc3c(N4CCCCC4)ncnc32)cc1	0.0	1.3	-2.2	1.6	6.2	-3.6	nt	nt
COc1cc(NC(=O)c2cccs2)c(OC)cc1NC(=O)CCC(=O)Nc1ccc(C)cc1	123.4*	2.0	-1.1	-6.7	4.7	13.3	-11.4	1.0
CC1(C)CC(=O)C(C=Nc2cccnc2/N=C/C2=C(O)CC(C)(C)CC2=O)=C(O)C1	25.1*	-18.4	1.2	0.7	-52.1	-0.1	-7.2	-3.6
Cc1sc2ncnc(NCCCO)c2c1C	-0.1	-3.4	5.6	31.3	-20.4	-17.2	nt	nt
COc1cc(/C=C2\CCC/C(=C\c3ccc(O)c(OC)c3)C2=O)ccc1O	0.3	7.5	2.5	5.9	6.6	-12.4	nt	nt
COc1ccc(/C=C2\CCCc3c2nc2ccccc2c3C(=O)O)cc1OC	nt	nt	0.1	3.6	nt	nt	nt	nt
CCC(=O)Nc1c(OC(=O)CC)ccc2c(C)cc(=O)oc12	273.1*	i	3.0	0.1	i	12.5	256.2*	253.6*
Cc1ccc(/C=C2\Oc3c(ccc(O)c3CN3CCN(CCO)CC3)C2=O)cc1	96.5*	-105.4	-1.1	6.0	-259.8	1.0	79.2*	72.8*
COc1ccc(-c2[nH]c3ccccc3c2SCCNC(=O)c2ccccc2)cc1	0.4	6.7	0.8	-1.6	-3.3	-4.6	nt	nt
Cc1oc2c(CN3CCCCC3)c(O)ccc2c(=O)c1-c1ccc(Cl)cc1	38.3*	-399.2	2.7	-4.1	i	-4.1	28.1*	34.0*
CCNc1nc2nc3ccc(C)cn3c(=O)c2cc1C(=O)NCC1CCCO1 (stereo not drawn)	74.6*	i	0.1	-3.1	i	-3.7	69.2*	68.8*
CNc1cc(-c2cccc(OC)c2F)nc2ccnn12	38.2*	-391.7	nt	nt	i	9.1	27.7*	27.1*
Cn1nnnc1Sc1ncnc2scc(-c3ccc(F)cc3)c12	0.0	-4.8	0.7	-20.6	-7.9	36.9	nt	nt
CCCCOc1cccc(C(=O)NCCc2ccccc2-c2ccccc2CCC(=O)NCc2ccccc2)c1	0.5	-1.4	nt	nt	-4.9	nt	nt	nt
OC1c2c(F)cccc2N=C2CCCCN21 (stereo not drawn)	14.0*	-275.0	nt	nt	i	-4.8	11.4	8.3*
CC(C)(C)N(Cc1ccccc1)C(=O)COC(=O)c1cccc([N+](=O)[O-])c1	0.2	-1.5	0.5	-1.9	3.4	-17.3	nt	nt
CCN(CC)C(=O)COc1ccc2c(c1)C(=O)CC(C)(C)O2	47.3*	-351.5	-1.1	-23.7	i	11.6	39.9*	71.0*
COc1ccc(NC(=O)COc2ccc(/C=C/c3cc[n+](C)cc3)cc2OC)cc1	30.6*	-19.7	-1.3	-23.0	-56.1	-8.7	63.7*	67.8*
O=C(CN1C(=O)NC2(CCCCCC2)C1=O)N1CCN(c2ccccc2)CC1	0.6	-2.9	-0.2	4.9	-9.0	-6.0	nt	nt
CCn1c2ccccc2c2cc(NC(=O)CN3CCCC3)ccc21	81.9*	-4.1	0.3	-2.5	-7.7	-0.8	-0.8	-0.5
CC(C)=CCn1c2ccc(NC(=O)Nc3cccnc3)cc2c(=O)n1C	20.7*	-428.9	nt	nt	i	-19.8	5.6	9.4*
Cc1cc(C)c2c(N)c(C(=O)NN3CC(=O)N(c4ccccc4F)CC3=O)sc2n1	111.6*	-338.8	-0.9	-6.4	i	-5.2	39.7*	41.8*
SMILES	proKLK7 act	ADAM17 inh	NR2E3 ag-1	JMJD2C inh	ADAM10 inh	NR2E3 ag-2	KLK7 act conf	EDANS interfere	others
CCOC(=O)c1cc2c(=O)n3ccccc3nc2n(CC2CCCO2)c1=NC(=O)/C=C/c1ccccc1 (stereo not drawn)	92.2*	i	2.0	-14.0	i	-5.0	16.1*	1.0	EDANS interf=>69.5
CCOC(=O)[C@H]1[C@H]2COc3ccccc3[C@@H]2N2C(=O)CN(CC3CCCO3)C(=O)[C@@]12C (stereo partly drawn)	0.2	4.2	nt	nt	-2.7	-1.9	nt	nt
N#C/C(=C(/O)CCCl)c1ccccn1	208.6*	i	-1.1	5.1	i	-9.4	389.0*	395.1*
CCN(CC(O)CON=C1c2ccccc2-c2ccccc21)S(=O)(=O)c1ccc(Cl)cc1 (stereo not drawn)	-2.7	6.5	0.4	3.1	15.1	-10.9	nt	nt
COC(=O)[C@H](C(C)C)N1Cc2nnn(CC3CCCCC3)c2-c2ccccc2S1(=O)=O	-0.1	6.3	nt	nt	12.1	nt	nt	nt
COc1ccc(C(=O)OCCCN(C)C2CN(Cc3cn(Cc4cccc(F)c4)nn3)S(=O)(=O)C2)cc1OC (stereo not drawn)	0.5	-3.4	nt	nt	-4.4	nt	nt	nt
CSC[C@H](NC(=O)Cc1c(C)c2cc3c(C)c(C)oc3cc2oc1=O)C(=O)N[C@@H](Cc1ccccc1)C(=O)O	nt	nt	-0.3	i	nt	-0.5	nt	nt
Cc1cc(C)c2c(N)c3ccccc3nc2n1	15.7*	i	-0.7	0.9	i	-41.5	69.5*	76.5*
O=c1ccc2cc3c4c(c2o1)CCCN4CCC3	88.8*	-460.1	1.6	5.2	i	-6.7	66.5*	73.2*
C=C(C)Cn1c2ccc(NC(=O)NCCc3cccs3)cc2c(=O)n1C	25.8*	i	nt	nt	i	-12.9	18.6*	9.8*	EDANS interf=>69.5
O=C(CSc1ccc([N+](=O)[O-])cc1)Nc1nnc(C2CC2)s1	-0.4	-2.5	nt	-0.2	-1.6	2.1	nt	nt
Cc1cccc(N/C(N)=N/c2nc(C)cc(=O)[nH]2)c1	0.0	-2.0	2.8	-20.7	-1.6	-21.1	nt	nt
Nc1nc2ncc(CNc3ccc(C(=O)N[C@@H](CCC(=O)O)C(=O)O)cc3)nc2c(=O)[nH]1	-5.6	-155.1	-4.7	-9.5	i	-9.6	nt	nt
Cc1ccc([C@@H]2CC=C(C(=O)O)[C@H](c3ccc(Cl)cc3)N2S(=O)(=O)c2ccccc2C)cc1	1.1	0.1	nt	8.5	10.8	30.4	nt	nt
COc1ccc2oc3ccccc3c(=O)c2c1	25.3*	-352.4	-3.0	1.4	i	-69.8	70.4*	62.5*
CCOc1c2ccc(C(=O)NCc3ccco3)cc2nn1CC	21.7*	-125.0	-0.8	1.6	i	2.3	18.9*	19.9*

Source: PubChem BioAssay (several laboratories)
